These results are taken from ChEMBL document CHEMBL2146371, “Biologically active dibenzofurans from Pilidiostigma glabrum, an endemic Australian Myrtaceae” (J Nat Prod, 2012).

In data set [1] the test system is Escherichia coli. The experiment in a line: Antibacterial activity against Escherichia coli ATCC 25922 after overnight incubation by broth microdilution method. The class given is functional. Put shortly: (§1)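 Broth microdilution (CLSI M7A7, modified) in tryptone soya broth with 0.025 g/mL glucose, replacing Mueller-Hinton. Compounds were 2-fold serially diluted in TSB containing 2% DMSO. Inoculum came from a 0.5 McFarland suspension diluted 1:100, giving about 5 × 10^5 cfu in 100 μL. Plates were incubated overnight at 37 °C. MIC = lowest concentration with no growth visible to the unaided eye.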

Data set [2] relates to RAW264.7. The experiment in a line: Antiinflammatory activity in mouse RAW264.7 cells assessed as inhibition of LPS-induced TNFalpha production incubated for 1 hr prior to LPS-challenge measured after 20 hrs by immunoassay. It is filed as functional, cell-based. Put shortly:
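TNF-α was measured by mouse ELISA kit in the same LPS-stimulated RAW264 supernatants as the nitrite assay. Compounds were added 1 h before LPS (10 μL of 10 μg/mL), followed by 20 h incubation.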

In data set [3] the test system is Staphylococcus epidermidis. Put plainly: Antibacterial activity against Staphylococcus epidermidis ATCC 35984 incubated overnight followed by compound transfer to TSB medium measured after overnight incubation by cell counting. The class given is functional.
Data set [4] relates to Staphylococcus aureus. The experiment in a line: Antibacterial activity against Staphylococcus aureus ATCC 25923 incubated overnight followed by compound transfer to TSB medium measured after overnight incubation by cell counting. It is filed as functional.
The test system of data set [5] is Staphylococcus aureus. Put plainly: Antibacterial activity against Staphylococcus aureus ATCC 25923 after overnight incubation by broth microdilution method. It is filed as functional. Put shortly:
as §1

Data set [6] can be described thus: Antioxidant activity against AAPH-induced fluorescein peroxidation assessed as trolox equivalent measured every min for 35 mins by fluorimetric analysis. It is filed as functional. Put shortly:
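ORAC: samples were diluted from 20 mg/mL DMSO stock into 75 mM phosphate buffer (pH 7.4), then 2-fold serially, with each tested at two concentrations. Reaction used fluorescein (10 μL, 5 μM) and AAPH (170 μL, 20 mM). Fluorescence was read every minute for 35 min at 37 °C. Values come from a Trolox standard curve (12.5–100 μM) of net AUC and are given as μmol TE/g. Quadruplicate.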

A short description of data set [7]: Cytotoxicity against Swiss albino mouse 3T3 cells. It is filed as cell-based, NIH3T3. The settings on record: read-out: ED50 (the source's name).
The test system of data set [8] is Staphylococcus epidermidis. Put plainly: Antibacterial activity against Staphylococcus epidermidis ATCC 35984 after overnight incubation by broth microdilution method. The class given is functional. Put shortly:
as §1
For orientation: Broth dilution looks for growth in wells or tubes with falling amounts of substance.

The nature of data set [9]: Cytotoxicity against mouse RAW264.7 cells after 24 hrs by ATPlite assay. The class given is cell-based. Conditions: read-out: ED50. Put shortly:
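RAW264 cells were plated at 30 000/well in DMEM with 10% FBS. Compounds were tested at six concentrations from DMSO stocks diluted 20-fold in medium, for 24 h at 37 °C, 5% CO2. Cellular ATP was read by ATPlite luminescence. Triplicate; ED50 with 95% CI from curve fitting.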
On the technique in general: ATP-based viability assays read luminescence as a measure of living cells.

Data set [10] relates to RAW264.7. Put plainly: Selectivity index, ratio of cytotoxic ED50 for mouse RAW264.7 cells to IC50 for LPS-induced nitric oxide synthesis in mouse RAW264.7 cells. The class given is functional. Put shortly:
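Selectivity index = RAW264 cytotoxicity ED50 (24 h ATPlite) divided by IC50 for inhibition of LPS-induced nitrite production in RAW264 cells.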

Data set [11] has as its system Staphylococcus aureus. The experiment in a line: Antibacterial activity against Staphylococcus aureus ATCC 29213 incubated overnight followed by compound transfer to TSB medium measured after overnight incubation by cell counting. The class given is functional.
The nature of data set [12]: Antiinflammatory activity in Swiss albino mouse 3T3 cells assessed as inhibition of calcium ionophore A23187-induced PGE2 synthesis incubated for 3 hrs prior to calcium ionophore A23187-challenge measured after 15 mins by enzyme immunoassay. It is filed as functional, cell-based. Conditions: NIH3T3. Put shortly: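 3T3 cells were seeded at 27 × 10^3/well in phenol-red-free DMEM with 5% FBS and 5% newborn calf serum, then left to attach overnight. Compounds in DMSO (0.5% final) were added for 3 h at 37 °C. A23187 (0.5 mM, 10 μL/well) was then added for 15 min. Supernatant was diluted 81-fold and PGE2 measured by EIA. Triplicate; percent inhibition relative to DMSO control.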

Data set [13] concerns RAW264.7. The experiment in a line: Antiinflammatory activity in mouse RAW264.7 cells assessed as inhibition of LPS-induced nitric oxide production incubated for 1 hr prior to LPS-challenge measured after 20 hrs by Griess method. The class given is functional, cell-based. Put shortly: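 RAW264 cells (10^6 cells/mL, 120 μL/well) were pre-incubated for 20 h. Compounds in DMSO, diluted 20-fold in medium, were added for 1 h. LPS (10 μL of 10 μg/mL) was then added and incubation continued for 20 h. Nitrite was measured by Griess reagent (23 °C, 20 min, A550) against 0–100 μM standards. Triplicate; expressed as a percentage of solvent control.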
Background: Griess reagent forms a coloured azo dye with nitrite.

The subject of data set [14] is Staphylococcus aureus. The experiment in a line: Antibacterial activity against Staphylococcus aureus ATCC 29213 after overnight incubation by broth microdilution method. It is filed as functional. Put shortly: as §1
The subject of data set [15] is Pseudomonas aeruginosa. Put plainly: Antibacterial activity against Pseudomonas aeruginosa ATCC 27853 after overnight incubation by broth microdilution method. The class given is functional. Put shortly: as §1
For data set [16], the system named is NIH3T3. Put plainly: Selectivity index, ratio of cytotoxic ED50 for Swiss albino mouse 3T3 cells to IC50 for calcium ionophore A23187-induced PGE2 synthesis in Swiss albino mouse 3T3 cells. The class given is functional.

Converted amounts (≈) assume the structure as drawn. The source made the active and inactive calls. No cut-off for these calls is given here.

In general, MIC refers to the lowest concentration that inhibits growth of the organism. In general, MBC refers to the lowest tested concentration that kills the bacteria rather than only halting them. In general, IC50 refers to the point on the concentration scale where inhibition reaches its midpoint. Turning to `CC[C@H](C)C(=O)c1c(O)c(C)c(O)c2c1oc1c(C(=O)C(C)C)c(O)c(C)c(O)c12`, the MIC entry in [1] was “inactive”. In [2], the inhibition result is “inactive”. The MBC was found to be 6 µM (≈ 2.49 µg/mL) in [3], 24.1 µM (≈ 9.99 µg/mL) in [4] and 24.1 µM (≈ 9.99 µg/mL) in data set [11]. For the same compound, the MIC was determined as 6 µM (≈ 2.49 µg/mL) in [5], 6 µM (≈ 2.49 µg/mL) in data set [8] and 12.1 µM (≈ 5.01 µg/mL) in data set [14]. The Activity in data set [6] was 6280 µmol/g. Moreover, in [7], the CC50 was found to be 22.3 µM. For the same compound, in data set [9], the CC50 at 24 h worked out at 17.6 µM. Besides, the “Selectivity Index” value in data set [10] turned out to be 4. In addition, the IC50 in [12] is over 200 µM; in data set [13] it was 4.4 µM. The inhibition result in data set [13] is “Dose-dependent effect”.
`C[C@H]1COc2c(N3CCN(C)CC3)c(F)cc3c(=O)c(C(=O)O)cn1c23` [LEVOFLOXACIN]: the MIC in data set [15], in data set [1], in data set [5], in [8] and in data set [14] was under 0.53 µM each time.
Consider `Oc1cc(O)c2c(c1)O[C@H](c1ccc(O)c(O)c1)[C@H](O)C2`, for which the Activity in data set [6] came out at 29200 µmol/g.
In the case of `CC[C@H](C)C(=O)c1c(O)c(C)c2oc3c(C)c(O)c(C(=O)C(C)C)c(O)c3c2c1O`, the MIC entry in data set [1] was “inactive”. The inhibition entry in data set [2] is “inactive”. The MBC in data set [3] is 3.9 µM (≈ 1.62 µg/mL); in [4], 1.9 µM (≈ 0.787 µg/mL); in [11], 3.9 µM (≈ 1.62 µg/mL). Also, the MIC was found to be 0.5 µM (≈ 0.207 µg/mL) in data set [5], 1.9 µM (≈ 0.787 µg/mL) in data set [8] and 3.9 µM (≈ 1.62 µg/mL) in [14]. In [6], the Activity was determined as 2580 µmol/g. Moreover, the CC50 in data set [7] is 9.4 µM. For the same compound, in data set [9], the CC50 at 24 h is 6.5 µM. Moreover, the “Selectivity Index” value in data set [10] is 10.83; in data set [16], 1.57. Also, the values for the IC50 in data set [12] and in data set [13] were 6 µM and 0.6 µM, respectively. Besides, the inhibition result in data set [13] was “Dose-dependent effect”.
For `CC[C@H](C)C(=O)c1c(O)c(C)c(O)c2c1oc1c(C(=O)[C@@H](C)CC)c(O)c(C)c(O)c12`, in data set [1], the MIC result is “inactive”. Further, the inhibition entry in data set [2] was “inactive”. Further, the MBC in data set [3] is 3.7 µM (≈ 1.59 µg/mL); in data set [4], 3.7 µM (≈ 1.59 µg/mL); in data set [11], 14.7 µM (≈ 6.3 µg/mL). Further, the MIC in data set [5] was 3.7 µM (≈ 1.59 µg/mL); in data set [8], 3.7 µM (≈ 1.59 µg/mL); in data set [14] it was 7.2 µM (≈ 3.09 µg/mL). Besides, in data set [6], the Activity was found to be 3640 µmol/g. Besides, in data set [7], the CC50 was 24.1 µM. The CC50 at 24 h in [9] was found to be 6.8 µM. The “Selectivity Index” value in data set [10] was determined as 1.36. Besides, the IC50 in data set [12] was over 200 µM; in data set [13], 5 µM. Moreover, the inhibition result in [13] was “Dose-dependent effect”.
`Cc1c(O)c(C(=O)C(C)C)c(O)c2c1oc1c(C)c(O)c(C(=O)C(C)C)c(O)c12`: the MIC entry in data set [15] and in [1] was “inactive” each time. Further, the inhibition result in data set [2] is “inactive”. For the same compound, the MBC in data set [3] amounted to 22.7 µM (≈ 9.09 µg/mL); in data set [4], 5.7 µM (≈ 2.28 µg/mL); in data set [11], 11.4 µM (≈ 4.56 µg/mL). Besides, the MIC in data set [5], in [8] and in data set [14] was 2.7 µM (≈ 1.08 µg/mL) each time. Moreover, the Activity in data set [6] came out at 1450 µmol/g. The CC50 in [7] came out at 15.3 µM. Moreover, in data set [9], the CC50 at 24 h was 12 µM. Further, the entries for the “Selectivity Index” value in data set [10] and in data set [16] were 3.53 and 3.4, respectively. Also, the IC50 in data set [12] came out at 4.5 µM; in data set [13] it was 3.4 µM. For the same compound, the inhibition result in data set [13] is “Dose-dependent effect”.
Regarding `CC[C@H](C)C(=O)c1c(O)c(C)c2oc3c(C)c(O)c(C(=O)CC(C)C)c(O)c3c2c1O` [RHODOMYRTOXIN C], in data set [1], the MIC entry was “inactive”. In addition, in [2], the inhibition entry is “inactive”. In addition, the MBC in data set [3] was determined as 1.9 µM (≈ 0.814 µg/mL); in data set [4], 0.9 µM (≈ 0.386 µg/mL); in data set [11] it was 7.2 µM (≈ 3.09 µg/mL). The MIC in data set [5] came to 0.9 µM (≈ 0.386 µg/mL); in data set [8], 1.9 µM (≈ 0.814 µg/mL); in data set [14], 7.2 µM (≈ 3.09 µg/mL). Also, in data set [6], the Activity came out at 1010 µmol/g. In addition, the CC50 in data set [7] came to 7 µM. Also, the CC50 at 24 h in data set [9] was found to be 1.4 µM. The “Selectivity Index” value in data set [10] is on record as 1.17; in [16] it was 2.06. The IC50 amounted to 3.4 µM in data set [12] and 1.2 µM in data set [13]. Also, the inhibition result in data set [13] was “Dose-dependent effect”.
As for `Cc1c(O)c(C(=O)C(C)C)c2oc3c(C(=O)C(C)C)c(O)c(C)c(O)c3c2c1O`, the MIC result in [15] and in data set [1] was “inactive” in each case. Moreover, the inhibition result in [2] was “inactive”. Besides, the figures for the MBC in data set [3], in data set [4] and in [11] were 13.2 µM (≈ 5.29 µg/mL), 26.5 µM (≈ 10.6 µg/mL) and 26.5 µM (≈ 10.6 µg/mL), respectively. For the same compound, the MIC in data set [5] came to 13.2 µM (≈ 5.29 µg/mL); in data set [8], 13.2 µM (≈ 5.29 µg/mL); in [14], 26.5 µM (≈ 10.6 µg/mL). In addition, the Activity in data set [6] amounted to 609 µmol/g. In [7], the CC50 came out at 44 µM. The CC50 at 24 h in data set [9] is 142 µM. The “Selectivity Index” value in data set [10] was found to be 1.6. Also, the IC50 in [12] was over 200 µM; in data set [13] it was 89 µM.
